Measured values: ChEMBL document CHEMBL1152221, “Synthesis and activity of substituted carbamates as potentiators of the alpha4beta2 nicotinic acetylcholine receptor” (Bioorg Med Chem Lett, 2008)
Calls of active or inactive are those of the source. No cut-off for these calls is given here.

Experiments:
[1] = molecular target: T1, Neuronal acetylcholine receptor; alpha4/beta2 (Homo sapiens) (UniProt P17787+P43681); experiment: Activity at human alpha4beta2 nAChR assessed as potentiation of nicotine-induced response by fluorescent Ca2+ flux assay relative to nicotine
[2] = molecular target: T1, Neuronal acetylcholine receptor; alpha4/beta2 (Homo sapiens); experiment: Activity at human alpha4beta2 nAChR assessed as potentiation of nicotine-induced response by fluorescent Ca2+ flux assay
[3] = Clearance in Sprague-Dawley rat; format: ADME, organism-based; details: in vivo
[4] = molecular target: Neuronal acetylcholine receptor; alpha4/beta2 (Rattus norvegicus) (UniProt P09483+P12390); experiment: Displacement of [3H]cystisine from alpha4beta2 nAChR in rat cerebral cortical membrane at >=30 uM; format: cell membranes
[5] = molecular target: Neuronal acetylcholine receptor; alpha3/beta4 (Homo sapiens) (UniProt P30926+P32297); experiment: Activity at human alpha3beta4 nAChR expressed in Xenopus oocytes assessed as potentiation of acetylcholine-induced response by patch-clamp electrophysiology; format: cell-based; details: Oocyte
[6] = Metabolic stability in rat liver microsomes; format: ADME, Microsome; details: read-out: Stability
[7] = tested on: LLC-PK1; experiment: Efflux ratio of permeability from […] in human MDR1 transfected pig LLC-PK1 cells at 5 uM after 2 hrs; format: ADME, cell-based, Sus scrofa; details: llc-pk1, 2 h
Method in brief: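 MDR1-LLC-PK1 cells were seeded at 200,000 cells/well on membrane filters. Transport was run manually on day 5 after plating, in both A-to-B and B-to-A directions, in the presence of 0.1% bovine serum albumin.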

[8] = molecular target: Neuronal acetylcholine receptor; alpha3/beta2 (Homo sapiens) (UniProt P17787+P32297); experiment: Activity at human alpha3beta2 nAChR expressed in Xenopus oocytes assessed as potentiation of acetylcholine-induced response by patch-clamp electrophysiology; format: cell-based; details: Oocyte
[9] = Metabolic stability in human liver microsomes; format: ADME, Microsome; details: read-out: Stability
[10] = Ratio of drug level in brain to plasma in Sprague-Dawley rat; format: ADME, organism-based; details: brain and plasma

SMILES | Efficacy [1] | EC12 [2] | also measured
CC(C)[C@H](Cn1nc(C(F)(F)F)cc1C(F)(F)F)OC(=O)Nc1ccc(F)cc1F | 16% | 3.9 µM | –
CC[C@H](Cn1nc(C(C)C)cc1C(C)C)OC(=O)Nc1ccc(F)cc1F | 83% | 0.38 µM | –
CC[C@H](Cn1ccc(C(F)(F)F)n1)OC(=O)Nc1ccc(F)cc1F | 15% | 0.89 µM | –
Cc1ccccc1NC(=O)O[C@@H](Cn1nc(C(C)C)cc1C(C)C)C(C)C | 9% | > 100 µM | –
COc1ccc(NC(=O)O[C@@H](Cn2nc(C(C)C)cc2C(C)C)C(C)C)cc1 | 77% | 0.14 µM | –
CC(C)c1cc(C(C)C)n(C[C@@H](OC(=O)Nc2ccc(F)cc2F)C(C)C)n1 | 9% | > 50 µM | –
CC[C@H](Cn1nc(C(F)(F)F)cc1C1=CCCC1)OC(=O)Nc1ccc(F)cc1F | 20% | 0.46 µM | –
CC(C)c1cc(C(C)C)n(C[C@@H](NC(=O)Nc2ccc(F)cc2F)C(C)C)n1 | 19% | > 10 µM | –
CC(C)c1cc(C(C)C)n(C[C@H](OC(=O)Nc2ccc(C(F)(F)F)cc2)C(C)C)n1 | 106% | 0.4 µM | –
CCOc1ccc(NC(=O)O[C@@H](Cn2nc(C(C)C)cc2C(C)C)C(C)C)cc1 | 100% | 0.11 µM | clearance [3]: 1.8 L/h/kg; Activity [4]: inactive
Cc1cccc(NC(=O)O[C@@H](Cn2nc(C(C)C)cc2C(C)C)C(C)C)c1 | 25% | 0.9 µM | –
CC(C)c1cc(C(C)C)n(C[C@H](OC(=O)NC2CCCCC2)C(C)C)n1 | 13% | 2.7 µM | –
CC(C)[C@H](Cn1cccn1)OC(=O)Nc1ccc(F)cc1F | 6% | > 50 µM | –
CC(C)c1cc(C(C)C)n(CC(OC(=O)Nc2ccc(F)cc2F)C(C)(C)C)n1 (racemic) | 11% | 3.7 µM | –
CC(C)c1cc(C(C)C)n(CC(OC(=O)Nc2ccsc2)C(C)C)n1 (racemic) | 12% | 0.7 µM | –
CC[C@H](Cn1nc(C(F)(F)F)cc1C1CC1)OC(=O)Nc1ccc(F)cc1F | 54% | 0.7 µM | –
CC(C)c1cc(C(C)C)n(C[C@H](OC(=O)Nc2ccc(F)cc2F)C(C)C)n1 | 76% | 0.25 µM | clearance [3]: 4.9 L/h/kg; EC12 [5]: > 100 µM; microsomal CLint [6]: > 399 µL/min/mg; Ratio [7]: 1.1; EC12 [8]: > 100 µM; microsomal CLint [9]: 644 µL/min/mg; Kp [10]: 1
CC(C)c1cc(C(C)C)n([C@H](C)[C@@H](C)OC(=O)Nc2ccc(F)cc2F)n1 (racemic) | 12% | 1.3 µM | –

SMILES | Efficacy [1] | EC12 [2] | also measured
CC[C@H](Cn1nc(C(F)(F)F)cc1C1CCCC1)OC(=O)Nc1ccc(F)cc1F | 95% | 0.57 µM | clearance [3]: 4.23 L/h/kg
CC[C@H](Cn1nc(C)cc1C)OC(=O)Nc1ccc(F)cc1F | 15% | 1.18 µM | –
CC[C@H](Cn1nc(C(F)(F)F)cc1C1CCNCC1)OC(=O)Nc1ccc(F)cc1F | -3% | > 100 µM | –
CC(C)c1cc(C(C)C)n(C[C@H](NC(=O)Nc2ccc(F)cc2F)C(C)C)n1 | 25% | 0.31 µM | clearance [3]: 3 L/h/kg; EC12 [5]: > 100 µM; Ratio [7]: 1.1; EC12 [8]: > 100 µM; Kp [10]: 1
CC(C)c1cc(C(C)C)n(CC(OC(=O)Nc2ccccc2)C(C)C)n1 (racemic) | 18% | 0.38 µM | –
CCCOc1ccc(NC(=O)O[C@@H](Cn2nc(C(C)C)cc2C(C)C)C(C)C)cc1 | 107% | 0.33 µM | –
Cc1ccc(NC(=O)O[C@@H](Cn2nc(C(C)C)cc2C(C)C)C(C)C)cc1 | 59% | 0.13 µM | –
CCc1cc(C(F)(F)F)nn1C[C@H](OC(=O)Nc1ccc(F)cc1F)C(C)C | 50% | 0.21 µM | –
CC(C)[C@H](Cn1nccc1C(F)(F)F)OC(=O)Nc1ccc(F)cc1F | 30% | 2.1 µM | –
CC(C)c1cc(C(C)C)n([C@@H](C)[C@@H](C)OC(=O)Nc2ccc(F)cc2F)n1 (racemic) | 10% | > 100 µM | –
CC(C)c1cc(C(C)C)n([C@@H]2CCC[C@H]2OC(=O)Nc2ccc(F)cc2F)n1 | 73% | 0.25 µM | –
CC(C)[C@H](Cn1nc(C(F)(F)F)cc1-c1ccccc1)OC(=O)Nc1ccc(F)cc1F | 10% | 2.4 µM | –
CC(C)c1cc(C(C)C)n(C[C@@H](C)OC(=O)Nc2ccc(F)cc2F)n1 | 15% | 0.7 µM | –
CC(C)c1cc(C(C)C)n(C[C@H](OC(=O)Nc2ccc(Oc3ccccc3)cc2)C(C)C)n1 | 89% | 0.34 µM | –
CC[C@H](Cn1nc(C(F)(F)F)cc1C1CCCO1)OC(=O)Nc1ccc(F)cc1F (some centres not stated) | 3% | > 100 µM | –
CC(C)c1cc(C(C)C)n(C[C@H](OC(=O)Nc2ccc(Cl)cc2)C(C)C)n1 | 91% | 0.33 µM | –
CC[C@H](Cn1nc(C(F)(F)F)cc1C1CCCCC1)OC(=O)Nc1ccc(F)cc1F | 88% | 0.38 µM | –
CC(C)c1cc(C(C)C)n(C[C@H](OC(=O)Nc2ccncc2)C(C)C)n1 | 7% | > 100 µM | –
